Results taken from ChEMBL document CHEMBL2150988, “Preparation and optimization of new 4-(morpholin-4-yl)-(6-oxo-1,6-dihydropyrimidin-2-yl)amide derivatives as PI3Kβ inhibitors” (Bioorg Med Chem Lett, 2012).
Values after ≈ are worked out from the molar mass of the structure shown.

Assays:
[1] = Drug uptake in PTEN deficient human PC3 cells xenografted SCID mouse tumor at 30 mg/kg, po administered as solution after 6 hrs; assay type: ADME, organism-based, Neoplasm, PC-3; parameters: dose 30 mg/kg, route oral; conditions: tumor (PC3 xenograft), read-out: Drug uptake
Outline: (§1)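 SCID mice bearing PTEN-deficient PC3 prostate tumor xenografts given a single oral dose, either 30 mg/kg in solution or 244 mg/kg in suspension; drug levels in plasma and tumor measured at 1 and 6 h after dosing.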

[2] = Drug uptake in PTEN deficient human PC3 cells xenografted SCID mouse tumor at 30 mg/kg, po administered as solution after 1 hr; assay type: ADME, organism-based, Neoplasm, PC-3; parameters: dose 30 mg/kg, route oral; conditions: tumor (PC3 xenograft), read-out: Drug uptake; outline: as §1
[3] = Inhibition of Akt phosphorylation at S473 in PTEN deficient human PC3 cells; assay type: cell-based; conditions: PC-3
Mus musculus [4] = assay: Inhibition of Akt phosphorylation at S473 in PTEN deficient human PC3 cells xenografted SCID mouse tumor at 244 mg/kg, po administered as suspension after 6 hrs; assay type: functional; conditions: PC-3, 6 h
Mus musculus [5] = assay: Hepatic clearance in SCID mouse at 3 mg/kg, iv; assay type: ADME, organism-based, Liver; parameters: dose 3 mg/kg, route intravenous; conditions: in vivo
[6] = Terminal elimination half life in SCID mouse at 10 mg/kg, po; assay type: ADME, organism-based; parameters: dose 10 mg/kg, route oral; conditions: in vivo, read-out: beta t1/2 (converted)
[7] = Equilibrium solubility of the compound in phosphate buffer at pH 7.4 after 16 hrs by HPLC analysis; assay type: physicochemical
[8] = Efflux ratio of permeability […] in human Caco2/TC7 cells; assay type: ADME, cell-based
Outline: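 Caco-2 TC7 clone cells grown as a monolayer; compound transport measured in both directions, apical to basolateral (A–B) and basolateral to apical (B–A); apparent permeability (Papp) read out, and efflux ratio derived from the two directional measurements.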

[9] = Drug metabolism in human liver microsomes after 20 mins; assay type: ADME, Microsome; conditions: read-out: Drug metabolism
Outline: (§2)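 Liver microsomes (human or mouse) incubated with compound for 20 min; %lability reported as % of compound metabolized.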

Mus musculus [10] = assay: Inhibition of Akt phosphorylation at T308 in PTEN deficient human PC3 cells xenografted SCID mouse tumor at 30 mg/kg, po administered as solution after 1 hr; assay type: functional; conditions: PC-3, 1 h
[11] = Drug uptake in PTEN deficient human PC3 cells xenografted SCID mouse tumor at 244 mg/kg, po administered as suspension after 6 hrs; assay type: ADME, organism-based, Neoplasm, PC-3; parameters: dose 244 mg/kg, route oral; conditions: tumor (PC3 xenograft), read-out: Drug uptake; outline: as §1
[12] = Plasma concentration in SCID mouse xenografted with PTEN deficient human PC3 cells at 30 mg/kg, po administered as solution after 1 hr; assay type: ADME, organism-based, PC-3; parameters: dose 30 mg/kg, route oral; outline: as §1
[13] = Plasma concentration in SCID mouse xenografted with PTEN deficient human PC3 cells at 244 mg/kg, po administered as suspension after 6 hrs; assay type: ADME, organism-based, PC-3; parameters: dose 244 mg/kg, route oral; outline: as §1
[14] = Apparent permeability across human Caco2/TC7 cells; assay type: ADME, cell-based; conditions: Caco-2
Outline: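 Caco-2 TC7 clone monolayers; transport measured in both apical-to-basolateral and basolateral-to-apical directions, giving Papp (nm/s) and an efflux ratio.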

[15] = target: Phosphatidylinositol 4,5-bisphosphate 3-kinase catalytic subunit gamma isoform (Homo sapiens, UniProt P48736); assay: Inhibition of PI3Kgamma
[16] = Plasma concentration in SCID mouse xenografted with PTEN deficient human PC3 cells at 244 mg/kg, po administered as suspension after 1 hr; assay type: ADME, organism-based, PC-3; parameters: dose 244 mg/kg, route oral; outline: as §1
[17] = Drug metabolism in mouse liver microsomes after 20 mins; assay type: ADME, Microsome; conditions: read-out: Drug metabolism; outline: as §2
Mus musculus [18] = assay: Inhibition of Akt phosphorylation at T308 in PTEN deficient human PC3 cells xenografted SCID mouse tumor at 244 mg/kg, po administered as suspension after 6 hrs; assay type: functional; conditions: PC-3, 6 h
[19] = target: Phosphatidylinositol 4,5-bisphosphate 3-kinase catalytic subunit beta isoform (Homo sapiens, UniProt P42338); assay: Inhibition of PI3Kbeta
[20] = target: Phosphatidylinositol 4,5-bisphosphate 3-kinase catalytic subunit alpha isoform (Homo sapiens, UniProt P42336); assay: Inhibition of PI3Kalpha
[21] = Volume of distribution at steady state in SCID mouse at 3 mg/kg, iv; assay type: ADME, organism-based; parameters: dose 3 mg/kg, route intravenous; conditions: in vivo, read-out: Vdss
[22] = Plasma concentration in SCID mouse xenografted with PTEN deficient human PC3 cells at 30 mg/kg, po administered as solution after 6 hrs; assay type: ADME, organism-based, PC-3; parameters: dose 30 mg/kg, route oral; outline: as §1
[23] = Drug uptake in PTEN deficient human PC3 cells xenografted SCID mouse tumor at 244 mg/kg, po administered as suspension after 1 hr; assay type: ADME, organism-based, Neoplasm, PC-3; parameters: dose 244 mg/kg, route oral; conditions: tumor (PC3 xenograft), read-out: Drug uptake; outline: as §1
Mus musculus [24] = assay: Inhibition of Akt phosphorylation at S473 in PTEN deficient human PC3 cells xenografted SCID mouse tumor at 244 mg/kg, po administered as suspension after 1 hr; assay type: functional; conditions: PC-3, 1 h
Mus musculus [25] = assay: Inhibition of Akt phosphorylation at S473 in PTEN deficient human PC3 cells xenografted SCID mouse tumor at 30 mg/kg, po administered as solution after 6 hrs; assay type: functional; conditions: PC-3, 6 h
Mus musculus [26] = assay: Inhibition of Akt phosphorylation at T308 in PTEN deficient human PC3 cells xenografted SCID mouse tumor at 244 mg/kg, po administered as suspension after 1 hr; assay type: functional; conditions: PC-3, 1 h
Mus musculus [27] = assay: Inhibition of Akt phosphorylation at S473 in PTEN deficient human PC3 cells xenografted SCID mouse tumor at 30 mg/kg, po administered as solution after 1 hr; assay type: functional; conditions: PC-3, 1 h
[28] = target: T1, Phosphatidylinositol 4,5-bisphosphate 3-kinase catalytic subunit delta isoform (Homo sapiens, UniProt O00329); assay: Inhibition of PI3Kdelta
T1 sequence (O00329 whole entry): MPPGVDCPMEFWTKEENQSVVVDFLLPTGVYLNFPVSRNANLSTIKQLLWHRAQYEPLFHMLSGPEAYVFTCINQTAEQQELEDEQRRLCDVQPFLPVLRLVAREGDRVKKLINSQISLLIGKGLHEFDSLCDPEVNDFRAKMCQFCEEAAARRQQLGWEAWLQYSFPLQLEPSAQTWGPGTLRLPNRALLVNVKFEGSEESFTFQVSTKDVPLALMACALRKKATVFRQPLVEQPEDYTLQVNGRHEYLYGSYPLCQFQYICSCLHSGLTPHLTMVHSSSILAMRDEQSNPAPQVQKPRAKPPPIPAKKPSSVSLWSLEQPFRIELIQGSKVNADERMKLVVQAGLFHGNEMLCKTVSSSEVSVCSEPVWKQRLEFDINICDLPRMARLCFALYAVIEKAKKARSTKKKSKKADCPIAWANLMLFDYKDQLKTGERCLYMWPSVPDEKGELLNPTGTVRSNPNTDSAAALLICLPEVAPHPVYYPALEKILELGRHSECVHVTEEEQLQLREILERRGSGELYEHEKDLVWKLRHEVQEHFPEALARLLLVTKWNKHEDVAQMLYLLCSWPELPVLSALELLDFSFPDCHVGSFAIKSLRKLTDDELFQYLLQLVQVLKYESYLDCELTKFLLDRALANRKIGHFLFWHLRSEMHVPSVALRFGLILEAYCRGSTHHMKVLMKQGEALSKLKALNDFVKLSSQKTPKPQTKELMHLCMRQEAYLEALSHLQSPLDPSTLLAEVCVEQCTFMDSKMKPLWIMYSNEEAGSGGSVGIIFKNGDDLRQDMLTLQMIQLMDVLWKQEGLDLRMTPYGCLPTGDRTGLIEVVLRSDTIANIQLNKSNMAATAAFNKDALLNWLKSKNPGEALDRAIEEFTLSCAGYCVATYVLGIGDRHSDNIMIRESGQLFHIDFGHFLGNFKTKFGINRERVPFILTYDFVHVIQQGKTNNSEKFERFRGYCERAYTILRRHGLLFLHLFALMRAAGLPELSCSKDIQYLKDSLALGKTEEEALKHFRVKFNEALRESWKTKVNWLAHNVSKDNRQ

Cytochrome P450 3A4 = Cytochrome P450 3A4 (Homo sapiens, UniProt P08684); assay: Inhibition of human recombinant CYP3A4; assay type: ADME
[29] = Oral bioavailability in SCID mouse at 10 mg/kg; assay type: ADME, organism-based; conditions: in vivo
Mus musculus [30] = assay: Inhibition of Akt phosphorylation at T308 in PTEN deficient human PC3 cells xenografted SCID mouse tumor at 30 mg/kg, po administered as solution after 6 hrs; assay type: functional; conditions: PC-3, 6 h

Phosphatidylinositol 4,5-bisphosphate 3-kinase catalytic subunit beta isoform, sequence (P42338 whole entry, canonical isoform): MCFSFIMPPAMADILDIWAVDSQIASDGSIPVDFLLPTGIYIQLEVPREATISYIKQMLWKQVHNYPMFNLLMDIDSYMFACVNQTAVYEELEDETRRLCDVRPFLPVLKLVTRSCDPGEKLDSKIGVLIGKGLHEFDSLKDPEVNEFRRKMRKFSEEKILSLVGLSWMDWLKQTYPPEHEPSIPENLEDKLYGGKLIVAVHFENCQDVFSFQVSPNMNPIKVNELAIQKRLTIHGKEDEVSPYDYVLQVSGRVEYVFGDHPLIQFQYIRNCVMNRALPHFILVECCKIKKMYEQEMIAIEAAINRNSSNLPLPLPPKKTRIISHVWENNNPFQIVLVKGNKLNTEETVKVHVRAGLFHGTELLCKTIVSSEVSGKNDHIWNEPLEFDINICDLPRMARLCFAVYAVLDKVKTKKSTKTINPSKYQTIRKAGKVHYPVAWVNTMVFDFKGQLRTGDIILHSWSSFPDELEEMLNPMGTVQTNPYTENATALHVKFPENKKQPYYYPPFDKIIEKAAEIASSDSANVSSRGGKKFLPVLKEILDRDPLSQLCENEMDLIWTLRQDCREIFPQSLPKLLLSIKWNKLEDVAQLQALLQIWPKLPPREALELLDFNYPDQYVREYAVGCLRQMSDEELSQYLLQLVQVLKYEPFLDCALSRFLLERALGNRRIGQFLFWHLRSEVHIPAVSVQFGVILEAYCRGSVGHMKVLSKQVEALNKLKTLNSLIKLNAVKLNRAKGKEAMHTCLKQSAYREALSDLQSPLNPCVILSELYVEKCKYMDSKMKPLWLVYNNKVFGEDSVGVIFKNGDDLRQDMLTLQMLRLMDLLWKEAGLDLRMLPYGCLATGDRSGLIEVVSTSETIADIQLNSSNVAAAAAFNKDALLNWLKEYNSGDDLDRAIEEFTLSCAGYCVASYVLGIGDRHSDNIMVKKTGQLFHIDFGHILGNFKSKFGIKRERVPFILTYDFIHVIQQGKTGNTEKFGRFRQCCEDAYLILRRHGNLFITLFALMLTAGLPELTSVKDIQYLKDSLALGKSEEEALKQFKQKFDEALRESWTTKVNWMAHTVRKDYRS
Phosphatidylinositol 4,5-bisphosphate 3-kinase catalytic subunit alpha isoform, sequence (P42336 whole entry, canonical isoform): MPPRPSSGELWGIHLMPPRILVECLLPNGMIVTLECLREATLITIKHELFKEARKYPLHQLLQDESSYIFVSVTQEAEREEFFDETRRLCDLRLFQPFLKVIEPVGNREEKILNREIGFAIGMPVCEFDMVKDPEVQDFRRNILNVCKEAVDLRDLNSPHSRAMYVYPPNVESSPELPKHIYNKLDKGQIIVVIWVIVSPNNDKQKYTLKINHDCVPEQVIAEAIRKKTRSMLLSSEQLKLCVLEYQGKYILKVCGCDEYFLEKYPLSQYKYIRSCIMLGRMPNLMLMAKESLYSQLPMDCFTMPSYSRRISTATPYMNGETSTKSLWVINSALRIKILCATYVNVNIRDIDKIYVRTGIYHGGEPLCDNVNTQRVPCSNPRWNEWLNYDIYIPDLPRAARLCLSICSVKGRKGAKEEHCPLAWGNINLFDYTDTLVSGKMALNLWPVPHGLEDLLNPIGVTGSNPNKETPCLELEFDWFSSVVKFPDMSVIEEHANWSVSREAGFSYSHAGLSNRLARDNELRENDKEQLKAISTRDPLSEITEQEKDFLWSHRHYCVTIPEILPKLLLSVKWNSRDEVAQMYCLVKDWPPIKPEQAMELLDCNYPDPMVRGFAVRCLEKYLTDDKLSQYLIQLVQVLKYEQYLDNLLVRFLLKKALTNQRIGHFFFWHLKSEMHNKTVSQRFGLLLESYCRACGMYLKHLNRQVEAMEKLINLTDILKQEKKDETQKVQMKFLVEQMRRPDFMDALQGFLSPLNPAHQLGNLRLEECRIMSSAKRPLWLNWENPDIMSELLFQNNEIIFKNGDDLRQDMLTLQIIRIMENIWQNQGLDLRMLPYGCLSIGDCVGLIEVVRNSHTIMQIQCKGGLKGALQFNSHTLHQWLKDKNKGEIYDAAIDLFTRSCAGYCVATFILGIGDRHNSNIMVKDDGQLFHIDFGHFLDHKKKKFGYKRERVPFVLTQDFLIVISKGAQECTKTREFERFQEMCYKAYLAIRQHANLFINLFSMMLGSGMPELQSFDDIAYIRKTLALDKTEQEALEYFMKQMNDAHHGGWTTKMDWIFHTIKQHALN
Phosphatidylinositol 4,5-bisphosphate 3-kinase catalytic subunit gamma isoform, sequence (P48736 whole entry, canonical isoform): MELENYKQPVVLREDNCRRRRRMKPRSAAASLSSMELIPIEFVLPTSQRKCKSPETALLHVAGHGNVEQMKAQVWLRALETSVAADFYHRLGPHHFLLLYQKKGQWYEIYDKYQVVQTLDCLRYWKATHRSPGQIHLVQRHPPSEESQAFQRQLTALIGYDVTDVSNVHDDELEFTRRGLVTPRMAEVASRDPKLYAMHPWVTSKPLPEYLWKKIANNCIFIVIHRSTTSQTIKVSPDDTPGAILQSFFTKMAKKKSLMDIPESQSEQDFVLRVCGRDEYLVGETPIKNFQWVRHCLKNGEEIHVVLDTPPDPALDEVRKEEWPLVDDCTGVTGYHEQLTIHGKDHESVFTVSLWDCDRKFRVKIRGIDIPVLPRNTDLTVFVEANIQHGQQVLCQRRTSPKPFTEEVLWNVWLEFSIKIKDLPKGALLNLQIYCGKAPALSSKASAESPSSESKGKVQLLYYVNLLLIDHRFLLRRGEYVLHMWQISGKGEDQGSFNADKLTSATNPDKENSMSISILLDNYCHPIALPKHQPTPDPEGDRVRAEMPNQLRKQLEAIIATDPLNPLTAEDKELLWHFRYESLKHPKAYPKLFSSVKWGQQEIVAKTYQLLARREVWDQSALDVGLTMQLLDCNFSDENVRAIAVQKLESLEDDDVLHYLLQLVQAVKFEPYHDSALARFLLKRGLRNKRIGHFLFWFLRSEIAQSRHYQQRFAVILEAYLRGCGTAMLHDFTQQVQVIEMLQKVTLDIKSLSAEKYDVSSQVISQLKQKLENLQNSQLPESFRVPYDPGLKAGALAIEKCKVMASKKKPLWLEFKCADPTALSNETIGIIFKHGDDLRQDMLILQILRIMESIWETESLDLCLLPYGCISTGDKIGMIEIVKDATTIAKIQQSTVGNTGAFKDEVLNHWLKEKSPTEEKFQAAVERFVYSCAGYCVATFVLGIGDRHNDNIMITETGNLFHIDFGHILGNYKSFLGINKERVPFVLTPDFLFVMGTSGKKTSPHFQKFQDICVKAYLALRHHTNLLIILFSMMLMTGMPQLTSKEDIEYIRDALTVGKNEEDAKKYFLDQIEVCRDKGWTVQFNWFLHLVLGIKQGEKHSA
Cytochrome P450 3A4, sequence (P08684 whole entry): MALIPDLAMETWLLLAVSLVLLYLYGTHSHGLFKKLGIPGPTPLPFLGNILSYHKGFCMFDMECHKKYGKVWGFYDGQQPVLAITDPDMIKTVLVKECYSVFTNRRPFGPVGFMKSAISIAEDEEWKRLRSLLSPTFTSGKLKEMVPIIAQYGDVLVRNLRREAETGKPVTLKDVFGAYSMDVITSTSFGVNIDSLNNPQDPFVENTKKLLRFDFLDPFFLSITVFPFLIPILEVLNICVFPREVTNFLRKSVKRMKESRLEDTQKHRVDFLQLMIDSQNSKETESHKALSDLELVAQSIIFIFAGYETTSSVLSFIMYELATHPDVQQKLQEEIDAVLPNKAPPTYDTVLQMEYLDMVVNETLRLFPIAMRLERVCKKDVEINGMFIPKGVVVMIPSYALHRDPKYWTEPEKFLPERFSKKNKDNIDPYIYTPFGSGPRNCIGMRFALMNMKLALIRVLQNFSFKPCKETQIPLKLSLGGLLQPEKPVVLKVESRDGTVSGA

concentration at 6 h [1]: 1 µM
concentration at 1 h [2]: 11 µM
IC50 [3]: 79 nM
CLH (Mus musculus [5]): 26.7 mL/min/kg
half-life [6]: 1.4 h
solubility thermodynamic at 16 h [7]: 5 µM (≈ 1.9 µg/mL)
Ratio [8]: 4
metabolised at 20 min [9]: 44%
concentration at 6 h [11]: 1.7 µM
concentration at 1 h [12]: 10 µM
concentration at 6 h [13]: 1.6 µM
Papp [14]: 6.6 ×10⁻⁶ cm/s
IC50 [15]: 8280 nM
concentration at 1 h [16]: 4.5 µM
metabolised at 20 min [17]: 12%
IC50 [19]: 42 nM
IC50 [20]: > 10000 nM
Vd [21]: 1.3 L/kg
concentration at 6 h [22]: 0.4 µM
concentration at 1 h [23]: 6 µM
IC50 [28]: 2210 nM
IC50 (Cytochrome P450 3A4): > 40000 nM
bioavailability [29]: 52%
Compound: Cn1c(CC(=O)Nc2ccc(F)c(Cl)c2)nc(N2CCOCC2)cc1=O
inhibition in vivo at 244 mg/kg (Mus musculus [4]): 0%
inhibition in vivo at 30 mg/kg (Mus musculus [10]): 86%
inhibition in vivo at 244 mg/kg (Mus musculus [18]): 0%
inhibition in vivo at 244 mg/kg (Mus musculus [24]): 73%
inhibition in vivo at 30 mg/kg (Mus musculus [25]): 0%
inhibition in vivo at 244 mg/kg (Mus musculus [26]): 63%
inhibition in vivo at 30 mg/kg (Mus musculus [27]): 91%
inhibition in vivo at 30 mg/kg (Mus musculus [30]): 23%
